The source of these data is ChEMBL document CHEMBL4513216, “Probing the Open Global Health Chemical Diversity Library for Multistage-Active Starting Points for Next-Generation Antimalarials” (ACS Infect Dis, 2020).

This data set in a line: Toxicity liver stage against HepG2, at 10uM. Details: test concentration 10 uM, cell line HepG2-A16-CD81EGFP. Type of data set: cell-based. As to conditions: human, HepG2-A16-CD81EGFP cells; read-out: INHIBITION
Put shortly:
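Uninfected HepG2-A16-CD81EGFP cells, 3 × 10^3 per well, 1536-well, plated on prespotted compound at 10 μM final, parasite-free screening media added to match infected plates; puromycin 10 μM positive, DMSO 0.5% negative; run in parallel with 48 h PbLuc assay at 37 °C, 5% CO2; viability by CellTiter-Glo luminescence, normalized to controls.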

In the case of `NCC1(c2cccc(C(F)(F)F)c2)CCCC1`, the cytotoxicity at 10 µM was -5.7%. With `c1csc(CN2Cc3nc(CN4CCCC4)oc3C2)c1` the figure was 4.59%. With `CCCn1c(C)c(CC(=O)NCC(N)=O)c2c1CC(C)(C)CC2=O` the figure was 2.03%; with `Cc1cc(-c2nccs2)nc(C2CCN(Cc3ccncc3)CC2)n1`, 8.6%. With `OC[C@H]1CCCN1c1nccc(-c2c[nH]nc2C2CCCCC2)n1` the figure was -2.5%; with `CN1C(=O)CCC12CCN(c1ccc(C#N)cn1)CC2`, -109%. On to `Cc1ccc(CNCCCNS(C)(=O)=O)c(Br)c1`, for which the cytotoxicity at 10 µM worked out at 3.36%. Under `CSCc1nc(CCNC(=O)C(N)c2c(C)n[nH]c2C)cs1` (stereo not drawn) stands -3.95%; under `CCSc1cc(C(=O)N(C(C)C)C2CC2)ccn1`, 6.27%. Under `CS(=O)(=O)c1ccc(C(=O)N2CCCC(n3ccnc3)C2)cc1` (stereo not drawn) stands -19.4%; under `CCN1CCN(C2CCN(Cc3noc(C4CC4)n3)CC2)C1=O`, -8.69%. Take `Cc1noc(C)c1CNCC1(COc2cccnc2)C[C@@H](O)[C@@H](O)C1` (stereo partly drawn): the cytotoxicity at 10 µM was -2.36%. As for `CN1CC[C@@H]2[C@@H]1CCN2Cc1ccc2c(c1)OCO2`, the cytotoxicity at 10 µM was determined as 3.11%. For the molecule `COCCCSc1ccc(NCc2scnc2C)cc1`, the cytotoxicity at 10 µM worked out at 55.3%.

Regarding `Cc1cc(C)n(CC2CCCCN2CCCS(=O)(=O)N(C)C)n1` (stereo not drawn), the cytotoxicity at 10 µM was 2.32%. For `CS(=O)(=O)N1CCN(C(=O)c2ccco2)[C@H]2CS(=O)(=O)C[C@H]21`, the cytotoxicity at 10 µM is -6.69%.

`CSc1ccccc1C(C(=O)O)N1CCN(Cc2ccccn2)CC1` (stereo not drawn): the cytotoxicity at 10 µM is -36.2%. On to `Cc1cccc(OCCN2CCN(Cc3noc(C)n3)CC2)c1`, for which the cytotoxicity at 10 µM was -8.78%. With `O=C(NCCOc1ncc(Cl)cc1Cl)c1cccnc1` the figure was -3.23%; with `CC(=O)N1CC[C@@]2(O)CCCC[C@H]2[C@@H]1c1ccccc1`, 2.41%; with `CN(C)CCOCc1nnc2n1CCN(Cc1cccs1)CC2`, 9.03%.

With `CCNC(=O)c1cc2n(n1)CCCO2`, the cytotoxicity at 10 µM amounted to 1.25%. With `CCn1ccnc1CN(C)Cc1nc(CCC(C)C)no1` the figure was 2.89%; with `CCc1ccc(C(=O)N2CCCC(n3cncn3)C2)o1` (stereo not drawn), -9.78%; with `Cn1nc(Cn2ccnc2)c2c1CN(C(=O)c1ccc[nH]1)C2`, -62.7%.

Turning to `CCOCC1c2c(ncn2C(C)C)CCN1C(C)C` (stereo not drawn), the cytotoxicity at 10 µM was found to be 10.5%.

Regarding `Cn1c(CCNC(=O)Nc2cn[nH]c2)nc2ccc(F)cc21`, the cytotoxicity at 10 µM is -6.97%. Under `Fc1cnc(N2CC[C@@H](N3CCOCC3)[C@@H]2Cc2ccncc2)nc1` stands 0.81%. As for `O=C(c1nnn(-c2ccccc2F)c1-c1ccccn1)N1CCSCC1`, the cytotoxicity at 10 µM amounted to 1.32%.

Consider `O=C(Cc1cccc(F)c1)N1CCn2cc(Cn3cccn3)nc2C1`, for which the cytotoxicity at 10 µM was -84.3%.

As to `COCc1cc(N2CCOC(c3ccc(F)cc3)C2)ncn1` (stereo not drawn), the cytotoxicity at 10 µM was -0.987%. Under `Cn1cccc1C(=O)N1CCc2onc(Cn3cccn3)c2C1` stands -4.72%; under `COc1ncccc1CNC(=O)NC1CCOc2ccccc21` (stereo not drawn), -7%; under `Cc1nc(C)n(CC2CCCCN2c2ccnc(-c3ccccc3)n2)n1` (stereo not drawn), -1.17%. As for `Cc1ocnc1C(=O)N1CC[C@@H](O)[C@@H](O)[C@H](N2CCC(F)(F)CC2)C1`, the cytotoxicity at 10 µM worked out at 4.86%. Under `CCOCC(O)CNc1cncc(Br)c1` (stereo not drawn) stands 4.21%; under `Cc1cccnc1NCCNC(=O)c1cnc(-c2cccs2)nc1O`, 4.62%. With `CC(C)(C)c1nc(CNC2CCN(S(C)(=O)=O)CC2)cs1` the figure was -2.34%; with `COc1c(C2CCCN2C(=O)c2cccn2C)c(C)nn1C` (stereo not drawn), -1.88%; with `CS(=O)(=O)N1CCC(CNc2cc(Cl)ccc2C#N)CC1`, 14.9%. For `Cc1cccc(-c2nc(C)nn2CC(=O)NC2CCCC2)c1`, the cytotoxicity at 10 µM was -12.5%. `COc1cc(N2CCC3(CC2)CC(N2CCOCC2)C3)ncn1`: the cytotoxicity at 10 µM was -6.81%. Under `Cc1ccc(-c2nnc(SCC(=O)O)n2-c2ccc(C)cc2)cc1` stands -3.53%. Consider `Cc1nn(C)cc1CN(C)Cc1cc2c(cc1OC(F)F)OCO2`, for which the cytotoxicity at 10 µM is -3.53%.

`CCc1n[nH]c(C(=O)NCCn2ccnc2C)c1C`: the cytotoxicity at 10 µM is -9.29%. With `CCCC(=O)N1CCC(O)(Cn2c(CC)nc3ccccc3c2=O)CC1` the figure was -2.03%.

As for `Cn1nnc2cc(C(=O)N3CCC(Nc4cccnn4)CC3)ccc21`, the cytotoxicity at 10 µM is -2.85%. Under `COCCCC1(C(=O)O)CCCN(Cc2cc3c(cc2C)OCCO3)C1` (stereo not drawn) stands -2.3%; under `c1ccc(Cc2noc(CN3CCCCC3Cn3cncn3)n2)cc1` (stereo not drawn), -13.2%; under `CN1CCCC(c2nccnc2-c2cccc(C(F)(F)F)c2)C1` (stereo not drawn), 7.75%. With `O=C(CC1CC1)N1CCCn2nnc(CNc3ncccn3)c2C1` the figure was -0.802%; with `CC(C)Cn1cc(C(=O)NC2CCS(=O)(=O)C2)c2ccccc2c1=O` (stereo not drawn), 0.724%; with `CN(CC(O)C1CC1)C(=O)Nc1cc(F)cc(Br)c1` (stereo not drawn), -3.85%. With `Cn1nc2c(c1NC(=O)c1ccc(Cl)s1)CCC2` the figure was -1.51%; with `CN(C)c1nccc(C2CN(c3cnccn3)CCO2)n1` (stereo not drawn), 7.95%. Consider `Cc1ccsc1C(=O)N1CCC2(CC1)C(=O)N(C)CCN2CC1CC1`, for which the cytotoxicity at 10 µM was -110%. Under `CCC(C)(CNC(=O)Nc1nncs1)N1CCOCC1` (stereo not drawn) stands -7.98%; under `Cc1nc2c(c(=O)n1C)CCN(Cc1cc3ccccc3[nH]1)CC2`, -8.42%; under `Cc1cc(C(=O)NCC(F)(F)F)c2c(C3CCCN3)noc2n1` (stereo not drawn), 6%. With `O=S(=O)(Cc1ccccc1)c1nnc(N2CCOCC2)s1` the figure was -4.65%; with `CC(=O)N1CCN(CCNC(=O)NC(C)Cn2ccnc2)CC1` (stereo not drawn), 5.74%; with `CC(=O)N1CCC[C@H]1C(=O)N(C)CCCOc1ccccc1`, -1.18%. Regarding `O=C1CC[C@H]2CN(Cc3cccnc3)CC[C@H]2N1CCc1c[nH]cn1`, the cytotoxicity at 10 µM is -1.36%. In the case of `CCCC1CCCN(C(=O)CNC(=O)c2ccoc2C)CC1` (stereo not drawn), the cytotoxicity at 10 µM was found to be 4%. Under `COc1ccc(CNC(=O)Nc2ccc(=O)n(C)c2)cc1` stands 1.92%; under `NC(=O)C1CCCN1Cc1cccc(NC(=O)c2cc(Cl)cc(Cl)c2)c1` (stereo not drawn), 21.3%; under `CCC(=O)N1CCN(Cc2cnc(C)nc2)[C@H]2CS(=O)(=O)C[C@H]21`, 12.3%. With `CCc1nccn1CCC(=O)N1CC(=O)N(c2ccccc2C)CC1C` (stereo not drawn) the figure was -15%. `CN(C)Cc1cccc(-c2cccnc2C(=O)NCC2CC2)c1`: the cytotoxicity at 10 µM was determined as 1.59%. Under `O=C(NCCNc1cnccn1)N1CCc2ccccc2C1` stands -2.73%; under `OCC1CCCN1c1cc(NCc2cc3ccccc3o2)ncn1` (stereo not drawn), 7.53%. Under `Cn1ncc(-c2cc(-c3cccc(O)c3)nc(N)c2C#N)c1C1CC1` stands 79.1%; under `COCC1c2c(cnn2CC2CC2)CCN1Cc1ccsc1` (stereo not drawn), 6.75%.

With `CCn1nc(C)c2nnn(CC(=O)Nc3ccc(C)c(C)c3)c(=O)c21`, the cytotoxicity at 10 µM turned out to be 5.75%.

With `CS(=O)(=O)c1cncnc1C1CCCNC1` (stereo not drawn), the cytotoxicity at 10 µM is -8.33%. Under `CSc1ccc(-c2nc(CN3CCNCC3C)c(C)o2)cc1` (stereo not drawn) stands -5.58%; under `CNC(=O)C1CN(C(=O)c2ccccc2)Cc2cn(C)nc21` (stereo not drawn), -1.5%.

As for `COc1ccccc1CC(=O)NCc1c(C)nc2cc(=O)[nH]n2c1C`, the cytotoxicity at 10 µM is -6.8%. With `O=C(c1ccsc1)N1CCC2(CCN(Cc3ccccn3)C2=O)C1` (stereo not drawn) the figure was -147%; with `Cc1cnn(C2CCCN(C(=O)c3ccc(OCC4CC4)nc3)C2)c1` (stereo not drawn), -4.04%; with `Fc1cnccc1CN1CCC2(CCN2c2ncccn2)C1` (stereo not drawn), -111%. With `CN(C)C(=O)c1ccc2c(c1)N(C)C(CC(=O)NCc1ncc[nH]1)CO2` (stereo not drawn) the figure was -5.93%; with `COc1ccc(Oc2ncccc2NC(=O)N2CCOCC2)cc1`, 9.11%; with `CC1(C)CCN1C(=O)c1cc(F)cc2[nH]cnc12`, -7.09%. Turning to `Cc1nc(C2CCCN2Cc2cc(Cl)c3c(c2)OCCCO3)no1` (stereo not drawn), the cytotoxicity at 10 µM is 10.3%. Under `COc1ccc(-n2cnnc2SCC(=O)N(C)C(C)C)cn1` stands 16.7%. `c1cnc(C2CCCN2c2cnccn2)cn1` (stereo not drawn): the cytotoxicity at 10 µM is -22.6%. With `CCN(CC)CCCNC(=O)Nc1c(C)cccc1C(C)C` the figure was -0.847%; with `CCCC(O)CN1CCC(=O)N(C)Cc2cc(F)ccc21` (stereo not drawn), -124%; with `CCc1cc(C(=O)N2CCCC(Cc3ccc(NC)nn3)C2)on1` (stereo not drawn), -14.1%.

Take `CC(C)c1ncncc1C(=O)N1CCN(Cc2cccnc2)CC1`: the cytotoxicity at 10 µM is -5.85%. With `O=C(O)CN1CCC(F)(F)C2(CCN(c3ccccn3)C2)C1` (stereo not drawn) the figure was 1.78%; with `N#CC1(C(=O)N2CCOC(c3ccc(F)cc3)C2)CCCC1` (stereo not drawn), -3.3%.

On to `CC(O)CN(C)C(=O)Nc1ccn(-c2cccc(C(F)(F)F)c2)n1` (stereo not drawn), for which the cytotoxicity at 10 µM was found to be 4.85%. Take `CN(C)Cc1nnc2n1CCCN(C(=O)c1c[nH]cn1)C2`: the cytotoxicity at 10 µM was found to be 3.77%. Under `Cc1cn[nH]c1C1COCCN1Cc1ccsc1` (stereo not drawn) stands 2.56%; under `CCn1cc(NC(=O)NCCN2CCc3ccccc3C2)cn1`, -2.87%; under `CS(=O)(=O)N1CCC(Cc2cnc(Br)cn2)C1` (stereo not drawn), 14.5%.
